For orientation: Cmax means the peak of the concentration-time curve. The term inhibition denotes how much of the control response was suppressed. Low readings indicate a response near the control, high ones a response far below the control. A word on the EC50: it is the concentration giving half of the maximal effect. The term bioavailability denotes dose-corrected exposure relative to a reference, in per cent. The half-life is how long it takes for the measured level to halve. Low values mean rapid decline, high ones slow decline.

Sequence of hERG (KCNH2) (Q12809 whole entry): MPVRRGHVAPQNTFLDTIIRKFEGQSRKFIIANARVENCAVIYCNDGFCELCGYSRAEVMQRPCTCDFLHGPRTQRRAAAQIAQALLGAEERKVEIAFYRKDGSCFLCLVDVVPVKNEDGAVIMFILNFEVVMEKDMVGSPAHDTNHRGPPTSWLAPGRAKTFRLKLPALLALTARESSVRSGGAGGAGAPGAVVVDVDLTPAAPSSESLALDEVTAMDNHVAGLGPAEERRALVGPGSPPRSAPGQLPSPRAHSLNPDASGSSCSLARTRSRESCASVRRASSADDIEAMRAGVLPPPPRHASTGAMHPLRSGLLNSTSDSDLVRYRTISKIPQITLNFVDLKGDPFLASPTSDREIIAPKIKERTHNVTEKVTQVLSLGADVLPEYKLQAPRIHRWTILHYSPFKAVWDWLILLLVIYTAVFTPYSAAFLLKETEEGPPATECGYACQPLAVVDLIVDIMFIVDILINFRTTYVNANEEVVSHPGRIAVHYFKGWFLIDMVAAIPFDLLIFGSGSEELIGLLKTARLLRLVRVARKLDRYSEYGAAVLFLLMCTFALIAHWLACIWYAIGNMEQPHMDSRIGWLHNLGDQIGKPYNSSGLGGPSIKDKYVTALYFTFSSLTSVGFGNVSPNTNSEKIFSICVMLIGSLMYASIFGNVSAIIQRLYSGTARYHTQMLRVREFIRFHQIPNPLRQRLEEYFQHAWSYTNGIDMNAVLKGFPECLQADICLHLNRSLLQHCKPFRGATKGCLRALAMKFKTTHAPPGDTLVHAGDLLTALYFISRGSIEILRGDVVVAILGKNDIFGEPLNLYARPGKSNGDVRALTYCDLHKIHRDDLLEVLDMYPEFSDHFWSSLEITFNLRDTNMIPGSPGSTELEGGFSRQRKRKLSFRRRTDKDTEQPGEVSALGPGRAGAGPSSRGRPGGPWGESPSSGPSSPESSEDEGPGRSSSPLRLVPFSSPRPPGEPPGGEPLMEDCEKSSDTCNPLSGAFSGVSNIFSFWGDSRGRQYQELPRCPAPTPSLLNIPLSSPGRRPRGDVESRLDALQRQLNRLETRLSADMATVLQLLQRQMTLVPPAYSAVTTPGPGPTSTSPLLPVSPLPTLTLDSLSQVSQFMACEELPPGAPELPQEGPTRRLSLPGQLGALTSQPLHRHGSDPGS

Test system in the first data set: not listed separately
The data set can be described thus: Cmax in rat at 1 mg/kg, iv. The class given is ADME, organism-based. Set-up: dose 1 mg/kg, route intravenous. The settings on record: in vivo.
Compound `COC(=O)N[C@@H](C(=O)N1CCC[C@H]1C(=O)Nc1cccc(OS(=O)(=O)Oc2cccc(NC(=O)[C@@H]3CCCN3C(=O)[C@H](NC(=O)OC)c3ccccc3)c2)c1)c1ccccc1` registered a Cmax of 1960 ng/mL.

The next data set concerns the target hERG (KCNH2) (Homo sapiens, UniProt Q12809). The experiment in a line: Inhibition of human ERG at 10 uM by fluorescence polarization assay.
Conditions: not given
(In general: In fluorescence polarisation assays a small probe gives low polarisation when free and higher when bound to something large.)
In turn, `COC(=O)N[C@@H](C(=O)N1CCC[C@H]1C(=O)Nc1cccc(OS(=O)(=O)Oc2cccc(NC(=O)[C@@H]3CCCN3C(=O)[C@H](NC(=O)OC)c3ccccc3)c2)c1)c1ccccc1` yielded an inhibition at 10 µM of 2.73%.

Another data set concerns Salmonella typhimurium. The data set can be described thus: Mutagenicity in Salmonella typhimurium TA98 assessed as revertant colonies/plate in absence of liver S9 fraction at 1000 ug/plate by Ames test (reference value: 21 +/- 1). The conditions noted are these: salmonella enterica subsp. enterica serovar typhimurium. The class given is toxicity.
For `COC(=O)N[C@@H](C(=O)N1CCC[C@H]1C(=O)Nc1cccc(OS(=O)(=O)Oc2cccc(NC(=O)[C@@H]3CCCN3C(=O)[C@H](NC(=O)OC)c3ccccc3)c2)c1)c1ccccc1`, the Activity is on record as 26.

The test system of another data set is Huh7.5.1. The data set can be described thus: Cytotoxicity against human Huh7.5.1 cells at 20 uM. The class given is cell-based.
Conditions: not given
`COC(=O)N[C@@H](C(=O)N1CCC[C@H]1C(=O)Nc1cccc(OS(=O)(=O)Oc2cccc(NC(=O)[C@@H]3CCCN3C(=O)[C@H](NC(=O)OC)c3ccccc3)c2)c1)c1ccccc1`: the Activity was greater than 30 µM.

Test system in the next data set: not listed separately
The data set can be described thus: Inhibition of HCV genotype 2a JFH5a replicon NS5A in infected human Huh 7.5.1 cells assessed as reduction in viral RNA replication incubated for 3 days by luciferase reporter gene assay. Set-up: species or system Hepatitis C virus subtype 2a. The settings on record: Hepatitis C virus, Huh-7.5.1, 72 h. In a few lines: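 Huh 7.5.1 cells were infected with JFH5a-Rluc-ad34 (a JFH1 genotype 2a derivative with adaptive E2/p7 mutations, Renilla luciferase reporter) cell-culture virus for 3 h. They were then cultured in serially diluted compounds for 3 days. Cells were harvested and Renilla luciferase activity measured, normalised to mock-treated cells, to give EC50.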
Background: Replicon systems follow genome replication, usually without infectious particles.
Regarding `COC(=O)N[C@@H](C(=O)N1CCC[C@H]1C(=O)Nc1cccc(OS(=O)(=O)Oc2cccc(NC(=O)[C@@H]3CCCN3C(=O)[C@H](NC(=O)OC)c3ccccc3)c2)c1)c1ccccc1`, the EC50 was 0.0199 nM.

A further data set deals with Hepatitis C virus subtype 1b. The experiment in a line: Inhibition of HCV genotype 1b NK5.1 NS5A in infected human Huh 7.5.1 cells assessed as reduction in viral RNA replication by measuring combination index in presence of NS5B inhibitor sofosbuvir at ED90 incubated for 3 days by luciferase reporter gene assay.
Conditions: not given
In a few lines: (§1)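 Huh 7.5.1 cells carrying the bicistronic genotype 1b replicon NK5.1-Gluc (secreted Gaussia luciferase) plated at 5 x 10⁴ cells/well. After 16 h they were exposed to inhibitor alone or mixed with sofosbuvir at a constant ratio, serially diluted, for 3 days. Luciferase was read and normalised to mock-treated cells. Combination index at ED50/75/90/95 was obtained by the Chou method.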
(Reporter assays use an easily measured gene product as a stand-in for the process of interest.)
As for `COC(=O)N[C@@H](C(=O)N1CCC[C@H]1C(=O)Nc1cccc(OS(=O)(=O)Oc2cccc(NC(=O)[C@@H]3CCCN3C(=O)[C@H](NC(=O)OC)c3ccccc3)c2)c1)c1ccccc1`, the CI came out at 0.949.

Test system in the next data set: not listed separately
The experiment in a line: Metabolic stability in rat plasma assessed as compound remaining at 100 uM after 4 hrs incubation by LC-MS/MS analysis. The data set is classed as ADME, cell-free. The conditions noted are these: read-out: Stability. In a few lines:
(§2)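 Test compound (100 µM stock) was added to plasma pre-warmed 5 min at 37°C, mixed by vortex and incubated at 37°C. Samples were taken at 0, 15, 30, 60 and […] and quenched with 2 volumes acetonitrile. After centrifugation at 10,000 rpm for 10 min, the supernatant was analysed by LC-MS/MS. Results are given as % remaining after 4 h; mean ± SD. Enalapril and procaine served as controls.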
`COC(=O)N[C@@H](C(=O)N1CCC[C@H]1C(=O)Nc1cccc(OS(=O)(=O)Oc2cccc(NC(=O)[C@@H]3CCCN3C(=O)[C@H](NC(=O)OC)c3ccccc3)c2)c1)c1ccccc1`: the remaining at 4 h, 100 µM stood at 76.7%.

In another data set the test system is Salmonella typhimurium. The experiment in a line: Mutagenicity in Salmonella typhimurium TA98 assessed as revertant colonies/plate in presence of liver S9 fraction at 1000 ug/plate by Ames test (reference value: 25 +/- 3). The data set is classed as toxicity. The settings on record: salmonella enterica subsp. enterica serovar typhimurium.
Turning to `COC(=O)N[C@@H](C(=O)N1CCC[C@H]1C(=O)Nc1cccc(OS(=O)(=O)Oc2cccc(NC(=O)[C@@H]3CCCN3C(=O)[C@H](NC(=O)OC)c3ccccc3)c2)c1)c1ccccc1`, the Activity is given as 29.

The test system of another data set is Salmonella typhimurium. The data set can be described thus: Mutagenicity in Salmonella typhimurium TA100 assessed as revertant colonies/plate in absence of liver S9 fraction at 1000 ug/plate by Ames test (reference value: 125 +/- 9). The data set is classed as toxicity. The settings on record: salmonella enterica subsp. enterica serovar typhimurium.
As for `COC(=O)N[C@@H](C(=O)N1CCC[C@H]1C(=O)Nc1cccc(OS(=O)(=O)Oc2cccc(NC(=O)[C@@H]3CCCN3C(=O)[C@H](NC(=O)OC)c3ccccc3)c2)c1)c1ccccc1`, the Activity was 126.

For a further data set, the system named is Salmonella typhimurium. The data set can be described thus: Mutagenicity in Salmonella typhimurium TA100 assessed as revertant colonies/plate in presence of liver S9 fraction at 1000 ug/plate by Ames test (reference value: 129 +/- 3). The settings on record: salmonella enterica subsp. enterica serovar typhimurium. The class given is toxicity.
Consider `COC(=O)N[C@@H](C(=O)N1CCC[C@H]1C(=O)Nc1cccc(OS(=O)(=O)Oc2cccc(NC(=O)[C@@H]3CCCN3C(=O)[C@H](NC(=O)OC)c3ccccc3)c2)c1)c1ccccc1`, for which the Activity was found to be 130.

Test system in another data set: not listed separately
The data set can be described thus: Oral bioavailability in rat at 10 mg/kg. The class given is ADME, organism-based. The settings on record: in vivo.
Compound `COC(=O)N[C@@H](C(=O)N1CCC[C@H]1C(=O)Nc1cccc(OS(=O)(=O)Oc2cccc(NC(=O)[C@@H]3CCCN3C(=O)[C@H](NC(=O)OC)c3ccccc3)c2)c1)c1ccccc1` yielded a bioavailability of 0.54%.

A further data set has as its system Hepatitis C virus subtype 1b. The data set can be described thus: Inhibition of HCV genotype 1b NK5.1 NS5A in infected human Huh 7.5.1 cells assessed as reduction in viral RNA replication by measuring combination index in presence of NS5B inhibitor sofosbuvir at ED75 incubated for 3 days by luciferase reporter gene assay.
Conditions: not given
In a few lines: as §1
Consider `COC(=O)N[C@@H](C(=O)N1CCC[C@H]1C(=O)Nc1cccc(OS(=O)(=O)Oc2cccc(NC(=O)[C@@H]3CCCN3C(=O)[C@H](NC(=O)OC)c3ccccc3)c2)c1)c1ccccc1`, for which the CI was determined as 0.909.

Test system in the next data set: not listed separately
The data set can be described thus: Half life in rat at 10 mg/kg, po. The settings on record: in vivo. The class given is ADME, organism-based.
In the case of `COC(=O)N[C@@H](C(=O)N1CCC[C@H]1C(=O)Nc1cccc(OS(=O)(=O)Oc2cccc(NC(=O)[C@@H]3CCCN3C(=O)[C@H](NC(=O)OC)c3ccccc3)c2)c1)c1ccccc1`, the half-life is 1.6 h.

Test system in another data set: not listed separately
The data set can be described thus: Metabolic stability in human plasma assessed as compound remaining at 100 uM after 4 hrs incubation by LC-MS/MS analysis. The data set is classed as ADME, cell-free. The settings on record: read-out: Stability. In a few lines:
as §2
Consider `COC(=O)N[C@@H](C(=O)N1CCC[C@H]1C(=O)Nc1cccc(OS(=O)(=O)Oc2cccc(NC(=O)[C@@H]3CCCN3C(=O)[C@H](NC(=O)OC)c3ccccc3)c2)c1)c1ccccc1`, for which the remaining at 4 h, 100 µM was 86.3%.

Test system in another data set: not listed separately
The data set can be described thus: Cmax in rat at 10 mg/kg, po. Also noted: dose 10 mg/kg, route oral. The class given is ADME, organism-based. The settings on record: in vivo.
For `COC(=O)N[C@@H](C(=O)N1CCC[C@H]1C(=O)Nc1cccc(OS(=O)(=O)Oc2cccc(NC(=O)[C@@H]3CCCN3C(=O)[C@H](NC(=O)OC)c3ccccc3)c2)c1)c1ccccc1`, the Cmax came to 14 ng/mL.

Another data set relates to Rattus norvegicus. The experiment in a line: Half life in rat at 1 mg/kg, iv. The class given is ADME, organism-based. The conditions noted are these: in vivo.
Take `COC(=O)N[C@@H](C(=O)N1CCC[C@H]1C(=O)Nc1cccc(OS(=O)(=O)Oc2cccc(NC(=O)[C@@H]3CCCN3C(=O)[C@H](NC(=O)OC)c3ccccc3)c2)c1)c1ccccc1`: the t1/2 is 0.51 h.

For a further data set, the system named is Hepatitis C virus subtype 1b. The experiment in a line: Inhibition of HCV genotype 1b NK5.1 NS5A in infected human Huh 7.5.1 cells assessed as reduction in viral RNA replication by measuring combination index in presence of NS5B inhibitor sofosbuvir at ED50 incubated for 3 days by luciferase reporter gene assay.
Conditions: not given
In a few lines:
as §1
On to `COC(=O)N[C@@H](C(=O)N1CCC[C@H]1C(=O)Nc1cccc(OS(=O)(=O)Oc2cccc(NC(=O)[C@@H]3CCCN3C(=O)[C@H](NC(=O)OC)c3ccccc3)c2)c1)c1ccccc1`, for which the CI was 0.872.

Test system in another data set: not listed separately
The data set can be described thus: Inhibition of HCV genotype 1b NK5.1 NS5A in infected human Huh 7.5.1 cells assessed as reduction in viral RNA replication incubated for 3 days by luciferase reporter gene assay. Also noted: species or system Hepatitis C virus subtype 1b. The settings on record: Hepatitis C virus, NK5.1, Huh-7.5.1, 72 h. In a few lines:
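Genotype 1b replicon cells (Huh 7.5.1 carrying NK5.1-Gluc) were cultured 16 h, then given serially diluted compounds for 3 days. Culture media were collected and luciferase activity measured and normalised to mock-treated cells to derive EC50. Cells were maintained in DMEM with 10% heat-inactivated FBS and antibiotics at 37°C, 6.0% CO₂.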
`COC(=O)N[C@@H](C(=O)N1CCC[C@H]1C(=O)Nc1cccc(OS(=O)(=O)Oc2cccc(NC(=O)[C@@H]3CCCN3C(=O)[C@H](NC(=O)OC)c3ccccc3)c2)c1)c1ccccc1`: the EC50 was 0.0198 nM.

For another data set, the system named is Hepatitis C virus subtype 1b. The experiment in a line: Inhibition of HCV genotype 1b NK5.1 NS5A in infected human Huh 7.5.1 cells assessed as reduction in viral RNA replication by measuring combination index in presence of NS5B inhibitor sofosbuvir at ED95 incubated for 3 days by luciferase reporter gene assay.
Conditions: not given
In a few lines: as §1
As for `COC(=O)N[C@@H](C(=O)N1CCC[C@H]1C(=O)Nc1cccc(OS(=O)(=O)Oc2cccc(NC(=O)[C@@H]3CCCN3C(=O)[C@H](NC(=O)OC)c3ccccc3)c2)c1)c1ccccc1`, the CI was found to be 0.977.

Source of the values: ChEMBL document CHEMBL4041464, “New potent biaryl sulfate-based hepatitis C virus inhibitors” (Eur J Med Chem, 2017).
